Experimental data: ChEMBL document CHEMBL1147851, “Novel class of arylpiperazines containing N-acylated amino acids: their synthesis, 5-HT1A, 5-HT2A receptor affinity, and in vivo pharmacological evaluation” (Bioorg Med Chem, 2007)
Active and inactive are the calls of the source. No cut-off for these calls is given here.

What was measured:
[1] = target: T1, 5-hydroxytryptamine receptor 1A (Rattus norvegicus, UniProt P19327); assay: Displacement of [3H]8-OH-DPAT from serotonin 5HT1A receptor in rat brain hippocampus; type: tissue-based
T1 sequence (P19327 whole entry): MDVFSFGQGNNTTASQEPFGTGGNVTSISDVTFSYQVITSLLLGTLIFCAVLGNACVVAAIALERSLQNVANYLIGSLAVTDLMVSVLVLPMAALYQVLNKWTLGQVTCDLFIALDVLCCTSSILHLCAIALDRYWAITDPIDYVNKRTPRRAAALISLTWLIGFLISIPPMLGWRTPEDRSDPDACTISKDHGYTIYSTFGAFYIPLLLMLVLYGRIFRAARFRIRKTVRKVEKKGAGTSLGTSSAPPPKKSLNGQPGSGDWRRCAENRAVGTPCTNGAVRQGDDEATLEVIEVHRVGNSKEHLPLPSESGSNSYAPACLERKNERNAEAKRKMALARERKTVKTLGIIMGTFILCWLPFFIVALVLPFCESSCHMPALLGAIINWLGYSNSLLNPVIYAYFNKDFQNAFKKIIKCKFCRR
How it was run: (§1)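 Full competition binding with 8–10 drug concentrations (10^-10–10^-3 M), each in triplicate. Ki was derived from at least three experiments.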

[2] = target: 5-hydroxytryptamine receptor 2A (Rattus norvegicus, UniProt P14842); assay: Displacement of [3H]ketanserin from serotonin 5HT2A receptor in rat brain cortex; type: tissue-based; how it was run: as §1
Chain of 5-hydroxytryptamine receptor 2A (P14842 whole entry): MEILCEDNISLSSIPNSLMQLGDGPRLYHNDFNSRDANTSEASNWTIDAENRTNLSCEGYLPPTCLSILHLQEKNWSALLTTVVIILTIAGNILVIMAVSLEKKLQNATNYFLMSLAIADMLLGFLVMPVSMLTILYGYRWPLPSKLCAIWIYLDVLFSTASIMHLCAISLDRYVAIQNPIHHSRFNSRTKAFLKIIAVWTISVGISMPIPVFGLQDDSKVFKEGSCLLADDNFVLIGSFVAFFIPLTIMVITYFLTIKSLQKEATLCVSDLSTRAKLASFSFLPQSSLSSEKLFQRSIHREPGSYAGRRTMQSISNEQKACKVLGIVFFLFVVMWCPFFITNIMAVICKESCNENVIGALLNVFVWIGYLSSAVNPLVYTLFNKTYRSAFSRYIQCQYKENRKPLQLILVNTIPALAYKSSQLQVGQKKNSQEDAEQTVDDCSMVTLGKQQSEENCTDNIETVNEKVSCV

D(2) dopamine receptor = D(2) dopamine receptor (Rattus norvegicus, UniProt P61169); assay: Displacement of [3H]spiperone from dopaminergic D2 receptor in rat striatal membrane; type: cell membranes, Striatum
Chain of D(2) dopamine receptor (P61169 whole entry): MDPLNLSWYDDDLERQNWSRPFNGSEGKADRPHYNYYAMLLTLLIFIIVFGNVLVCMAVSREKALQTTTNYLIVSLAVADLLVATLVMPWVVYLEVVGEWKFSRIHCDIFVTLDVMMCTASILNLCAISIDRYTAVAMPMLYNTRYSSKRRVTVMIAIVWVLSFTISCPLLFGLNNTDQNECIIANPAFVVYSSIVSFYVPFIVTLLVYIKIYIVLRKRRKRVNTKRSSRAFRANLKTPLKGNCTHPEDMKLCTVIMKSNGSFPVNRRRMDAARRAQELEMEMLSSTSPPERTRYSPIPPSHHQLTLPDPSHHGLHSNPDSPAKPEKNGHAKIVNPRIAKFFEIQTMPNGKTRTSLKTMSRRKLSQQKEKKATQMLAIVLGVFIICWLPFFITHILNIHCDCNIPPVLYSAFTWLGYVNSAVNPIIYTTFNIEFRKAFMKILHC
How it was run: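 Rat striatal membranes incubated with [3H]spiperone, with 50 nM ketanserin added to block 5-HT2A sites. Nonspecific binding was defined with 5 μM (±)-butaclamol. Incubation 30 min at 37 °C, stopped by vacuum filtration, washed with 50 mM potassium phosphate pH 7.4, counted by liquid scintillation. Estimated Ki (Cheng–Prusoff) came from two concentrations (0.1, 1 μM) in triplicate, three experiments.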

Mus musculus [3] = species on record: Mus musculus; assay: Effect on body temperature in Swiss Albino mouse; type: functional, organism-based
How it was run: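 Male Albino Swiss mice received the agent alone ip as a suspension in 1% aqueous Tween 80. Rectal body temperature was read at 30, 60, 90 and 120 min after dosing and expressed as Δt from the basal value taken at the start. Six to ten animals per dose.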

Mus musculus [4] = species on record: Mus musculus; assay: Decrease in body temperature in C57BL/6J mouse; type: functional, organism-based
Mus musculus [5] = assay: Anxiolytic-like activity in Swiss Albino mouse at 5 mg/kg by four plate test; type: functional
How it was run: (§2)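 Four-plate test in male Albino Swiss mice, dosed ip 30 or 60 min before testing. After 15 s of exploration, each plate-to-plate crossing triggered a 0.5 s, 120 V floor shock, with no new shock for the next 3 s. Punished crossings were counted over 60 s. n = 10 per group; ANOVA with Dunnett's test.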

Mus musculus [6] = assay: Anxiolytic-like activity in Swiss Albino mouse at 20 mg/kg by four plate test; type: functional; how it was run: as §2
[7] = target: T2, 5-hydroxytryptamine receptor 1A (Mus musculus) (UniProt Q64264); assay: Antagonist activity at 5-HT1A receptor in Swiss Albino mouse assessed as decrease in 8-OH-DPAT induced body temperature; type: functional
T2 sequence (whole entry): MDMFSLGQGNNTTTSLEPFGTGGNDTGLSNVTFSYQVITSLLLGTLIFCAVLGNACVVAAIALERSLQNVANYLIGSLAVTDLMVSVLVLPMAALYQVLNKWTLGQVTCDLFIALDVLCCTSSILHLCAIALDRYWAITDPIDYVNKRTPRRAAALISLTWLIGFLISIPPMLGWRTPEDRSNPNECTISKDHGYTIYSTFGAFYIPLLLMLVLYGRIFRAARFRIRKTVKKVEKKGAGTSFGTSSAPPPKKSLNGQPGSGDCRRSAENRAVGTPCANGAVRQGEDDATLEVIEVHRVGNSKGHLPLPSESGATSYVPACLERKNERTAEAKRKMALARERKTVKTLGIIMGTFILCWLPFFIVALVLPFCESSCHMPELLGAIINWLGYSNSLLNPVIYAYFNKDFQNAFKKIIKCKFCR
How it was run: (§3)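 Male Albino Swiss mice. 8-OH-DPAT 5 mg/kg sc induced hypothermia. Test agents were suspended in 1% aqueous Tween 80 and given ip 45 min before 8-OH-DPAT. Rectal temperature was taken 15, 30, 45 and 60 min after 8-OH-DPAT and expressed as change (Δt) from basal temperature. Six to ten animals per dose.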

Mus musculus [8] = assay: Anxiolytic-like activity in Swiss Albino mouse at 10 mg/kg by four plate test; type: functional; how it was run: as §2
Mus musculus [9] = species on record: Mus musculus; assay: Decrease in body temperature in Albino Swiss mouse
Mus musculus [10] = assay: Antidepressant-like activity in C57BL/6J mouse at 10 mg/kg by tail suspension test; type: functional
How it was run: (§4)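 Tail suspension in male C57BL/6J mice (22–23 g), dosed ip in 1% Tween 80 suspension 30 min before the test. Each mouse hung by adhesive tape about 1 cm from the tail tip, 75 cm above the floor. Total immobility, meaning no limb or body movement except breathing, was scored manually over 6 min. n = 9-10 per group; one-way ANOVA then Dunnett's test.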

Mus musculus [11] = assay: Antidepressant-like activity in C57BL/6J mouse at 20 mg/kg by tail suspension test; type: functional; how it was run: as §4
Mus musculus [12] = assay: Antidepressant-like activity in Swiss Albino mouse at 10 mg/kg by forced swimming test; type: functional
How it was run: (§5)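 Porsolt forced swim in male Albino Swiss mice, agents given ip (1% Tween 80 suspension) 30 min beforehand. Mice were placed in a cylinder 10 cm wide holding 6 cm of water at 23–25 °C for 6 min. Floating immobility was timed over the last 4 min. n = 9-10 per group; ANOVA with Dunnett's test.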

Mus musculus [13] = assay: Antidepressant-like activity in C57BL/6J mouse at 5 mg/kg by tail suspension test; type: functional
Mus musculus [14] = assay: Antidepressant-like activity in Swiss Albino mouse at 20 mg/kg by forced swimming test; type: functional; how it was run: as §5
Mus musculus [15] = assay: Anxiolytic-like activity in Swiss Albino mouse at 2.5 mg/kg by four plate test; type: functional
How it was run: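 Male Albino Swiss mice (24–28 g), each used once, 10 per dose group. Dosing ip at 10 mL/kg, 30 or 60 min before testing depending on agent; tested compounds given as suspensions in 1% aqueous Tween 80. Four-metal-plate floor; 15 s exploration, then each plate-to-plate crossing shocked (120 V, 0.5 s), no new shock for 3 s if still running. Punished crossings counted over 60 s; one-way ANOVA, Dunnett's test.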

Mus musculus [16] = assay: Antidepressant-like activity in Swiss Albino mouse at 5 mg/kg by forced swimming test; type: functional; how it was run: as §5
Mus musculus [17] = assay: Antidepressant-like activity in Swiss Albino mouse at 2.5 mg/kg by forced swimming test; type: functional; how it was run: as §5
[18] = target: T2, 5-hydroxytryptamine receptor 1A (Mus musculus); assay: Activity at 5HT1A receptor in Swiss Albino mouse assessed as decrease in 8-OH-DPAT induced body temperature; type: functional; conditions: filed as agonist; how it was run: as §3
Mus musculus [19] = species on record: Mus musculus; assay: Reduction in spontaneous locomotor activity in Swiss Albino mouse; type: functional, organism-based
How it was run: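 Male Albino Swiss mice dosed ip were placed singly in photoresistor actometers (24 cm diameter, two light beams). Beam crossings were counted over the first 6 min and over a 30-min session. ANOVA with Dunnett's test.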

Structure (SMILES)	Ki [1] [nM]	Ki [2] [nM]	Ki (D(2) dopamine receptor) [nM]	Activity (Mus musculus [5])	other results
O=C1CCC(=O)N1CCCCN1CCN(c2cccc(Cl)c2)CC1	32	121	7800	–	–
O=C(N[C@H]1CC(=O)N(CCCCN2CCN(c3cccc(Cl)c3)CC2)C1=O)C1CCCCC1	26	6.51	2130	–	Activity (Mus musculus [3]): inactive
COc1ccccc1N1CCN(CCCCNC(=O)[C@@H]2CCCN2C(=O)C2CCCCC2)CC1	19	990	3590	–	Activity (Mus musculus [4]): Active
COc1ccccc1N1CCN(CCCCN2C(=O)CCC2=O)CC1	–	1510	490	–	–
O=C(CC1CC2CCC1C2)N[C@H]1CC(=O)N(CCCCN2CCN(c3cccc(Cl)c3)CC2)C1=O (stereo not given in full)	21	4.2	776	–	Activity (Mus musculus [3]): inactive
O=C1C[C@H](NC(=O)C23CC4CC(CC(C4)C2)C3)C(=O)N1CCCCN1CCN(c2cccc(Cl)c2)CC1	47	25	21200	4.6	Activity (Mus musculus [6]): 5.6; Activity [7]: Active; Activity (Mus musculus [8]): 5.1
COc1ccccc1N1CCN(CCCCN2C(=O)C[C@H](NC(=O)C34CC5CC(CC(C5)C3)C4)C2=O)CC1	4	173	1780	–	Activity (Mus musculus [9]): Active
COc1ccccc1N1CCN(CCCCN2C(=O)C[C@H](NC(=O)CC3CC4CCC3C4)C2=O)CC1 (stereo not given in full)	9	47	880	–	Activity (Mus musculus [9]): Active
CN(C)CCCN1c2ccccc2CCc2ccccc21 [IMIPRAMINE]	–	–	–	–	Activity (Mus musculus [10]): 102.5 s; Activity (Mus musculus [11]): 90.2 s; Activity (Mus musculus [12]): 149.1 s; Activity (Mus musculus [13]): 147.4 s; Activity (Mus musculus [14]): 107.8 s
CN1C(=O)CN=C(c2ccccc2)c2cc(Cl)ccc21 [DIAZEPAM]	–	–	–	6.7	Activity (Mus musculus [15]): 6.8
COc1ccccc1N1CCN(CCCCN2C(=O)C[C@H](NC(=O)C3CCCCC3)C2=O)CC1	19	183	2080	6.6	Activity (Mus musculus [10]): 129.1 s; Activity (Mus musculus [16]): 110 s; Activity (Mus musculus [6]): 7.5; Activity (Mus musculus [11]): 116.1 s; Activity (Mus musculus [15]): 4.7; Activity (Mus musculus [17]): 131.6 s; Activity (Mus musculus [12]): 102 s; Activity (Mus musculus [13]): 147.9 s; Activity [18]: Agonist; Activity (Mus musculus [8]): 7; Activity (Mus musculus [19]): inactive; Activity (Mus musculus [14]): 128.1 s
COc1ccccc1N1CCN(CCCCN2C(=O)C[C@H](NC(=O)C3CCCC3)C2=O)CC1	23	480	905	3.4	Activity (Mus musculus [16]): 133.4 s; Activity (Mus musculus [6]): 6; Activity (Mus musculus [12]): 123.3 s; Activity [18]: Agonist; Activity (Mus musculus [8]): 5.2; Activity (Mus musculus [19]): Active; Activity (Mus musculus [14]): 103 s
O=C(N[C@H]1CC(=O)N(CCCCN2CCN(c3cccc(Cl)c3)CC2)C1=O)C1CCCC1	28	47	12400	–	Activity (Mus musculus [9]): Active
